The subject of data set [1] is HT-29. Description: Antiproliferative activity against human HT-29 cells after 72 hrs by CellTiter-Glo assay. Conditions: HT-29, 72 h. (In general: Cellular ATP, detected with luciferase, serves as a proxy for viable cell number.)
A short description of data set [2]: Oral bioavailability in rat. Conditions: in vivo; call rule not given here. The class given is ADME, organism-based. Put shortly:
(§1)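 Rats dosed at about 1.0 mg/kg IV in 30% β-cyclodextrin in 0.05 M MSA, pH 3, and about 5.0 mg/kg orally in 0.5% methylcellulose. Clearance from the IV arm; oral bioavailability from comparison of the two routes.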

The target of the next data set is T1, Cytochrome P450 2C8 (Homo sapiens, UniProt P10632).
T1 sequence (P10632 whole entry): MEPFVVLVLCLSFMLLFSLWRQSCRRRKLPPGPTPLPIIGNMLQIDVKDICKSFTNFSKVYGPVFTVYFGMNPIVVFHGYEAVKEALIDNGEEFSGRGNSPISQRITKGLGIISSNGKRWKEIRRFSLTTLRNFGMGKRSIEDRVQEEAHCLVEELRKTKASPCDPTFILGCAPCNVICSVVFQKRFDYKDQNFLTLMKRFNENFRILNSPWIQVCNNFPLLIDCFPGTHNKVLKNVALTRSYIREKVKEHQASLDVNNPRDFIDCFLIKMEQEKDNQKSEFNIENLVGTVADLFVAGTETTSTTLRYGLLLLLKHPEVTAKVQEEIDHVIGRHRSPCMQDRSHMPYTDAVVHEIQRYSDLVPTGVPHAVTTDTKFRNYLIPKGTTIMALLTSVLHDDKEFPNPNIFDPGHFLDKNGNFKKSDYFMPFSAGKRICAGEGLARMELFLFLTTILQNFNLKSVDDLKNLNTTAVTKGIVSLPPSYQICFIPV
Description: Inhibition of CYP2C8 (unknown origin). It is filed as ADME.

Data set [3] is described as follows: Clearance in rat. It is filed as ADME. Conditions: in vivo. Put shortly: as §1
The next data set has as its target Cytochrome P450 3A4 (Homo sapiens, UniProt P08684). Description: Inhibition of CYP3A4 (unknown origin). It is filed as ADME.
The next data set has as its target hERG (KCNH2) (Homo sapiens, UniProt Q12809). Kind of data set: Inhibition of human ERG at 10 uM relative to control.
Data set [4] in a line: Inhibition of CYP450 (unknown origin). It is filed as ADME. Conditions: human.
Data set [5] in a line: Clearance in mouse at 1 mg/kg, iv. It is filed as ADME, organism-based. Conditions: in vivo. The method in brief: (§2)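 Female mice dosed intravenously at 1 mg/kg. Plasma concentration–time data used to derive Cmax, T1/2, MRT, AUC0-t, extrapolated AUC, clearance and steady-state volume of distribution.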
Data set [6] can be described thus: Oral bioavailability in mouse at 5 mg/kg. The class given is ADME, organism-based. Conditions: in vivo. Put shortly:
(§3)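 Female mice given 5 mg/kg orally. Oral exposure (Cmax, Tmax, T1/2, MRT, AUC0-t, extrapolated AUC) measured, and bioavailability taken relative to the 1 mg/kg IV arm.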

The nature of data set [7]: Tmax in mouse at 5 mg/kg, po. Conditions: in vivo. The class given is ADME, organism-based. The method in brief: as §3
Data set [8] is described as follows: AUC (0 to t) in mouse at 1 mg/kg, iv. It is filed as ADME, organism-based. Conditions: in vivo. The method in brief:
as §2

The nature of data set [9]: Cmax in mouse at 5 mg/kg, po. It is filed as ADME, organism-based. Further details: dose 5 mg/kg, route oral. Conditions: in vivo. Put shortly:
as §3

For data set [10], the system named is Mus musculus. Description: Bioavailability in mouse at 5 mg/kg, po. Conditions: in vivo.
Data set [11] can be described thus: Half life in mouse at 1 mg/kg, iv. Conditions: in vivo. The class given is ADME, organism-based. Put shortly: as §2
Data set [12] in a line: Cmax in mouse at 1 mg/kg, iv. Also on record: dose 1 mg/kg, route intravenous. It is filed as ADME, organism-based. Conditions: in vivo. The method in brief: as §2
A short description of data set [13]: Half life in mouse at 5 mg/kg, po. It is filed as ADME, organism-based. Conditions: in vivo. Put shortly: as §3
A short description of data set [14]: Mean residence time in mouse at 1 mg/kg, iv. The class given is ADME, organism-based. Conditions: in vivo. The method in brief:
as §2

Data set [15] deals with HT-29. Kind of data set: Antitumor activity against human HT-29 cells xenografted in mouse assessed as tumor growth inhibition at 45 mg/kg, iv 1/time/week x 1 cycle relative to control. It is filed as functional. The method in brief:
(§4)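 Mice bearing HT-29 xenografts given 45 mg/kg IV once weekly for one cycle. Efficacy expressed as tumour T/C (%) versus control; tolerability as percent body weight loss.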
A general note: In xenograft studies the graft and the host belong to different species.

Data set [16] is described as follows: AUCextrapolated in mouse at 1 mg/kg, iv. It is filed as ADME, organism-based. Conditions: in vivo. Put shortly:
as §2

Data set [17] concerns Mus musculus. Kind of data set: Toxicity in mouse xenografted with human HT-29 cells assessed as body weight loss at 45 mg/kg, iv 1/time/week x 1 cycle relative to control. It is filed as organism-based. Conditions: in vivo. The method in brief:
as §4

Data set [18] in a line: Mean residence time in mouse at 5 mg/kg, po. The class given is ADME, organism-based. Conditions: in vivo. The method in brief: as §3
Data set [19] can be described thus: AUCextrapolated in mouse at 5 mg/kg, po. It is filed as ADME, organism-based. Conditions: in vivo. The method in brief:
as §3

Data set [20] in a line: Volume of distribution at steady state in mouse at 1 mg/kg, iv. Conditions: in vivo, read-out: Vdss. It is filed as ADME, organism-based. The method in brief: as §2
The nature of data set [21]: AUC (0 to t) in mouse at 5 mg/kg, po. Conditions: in vivo. It is filed as ADME, organism-based. Put shortly:
as §3

Molecules are shown by their SMILES. Where only a bound is given, the exact number is not on record here.

A word on the EC50: it is the concentration that produces a half-maximal response. A high value points to weaker potency. One may read the IC50 as the concentration at which inhibition is half-maximal. Higher therefore signals weaker potency in that assay. Broadly, the clearance is the volume of plasma or blood freed of the substance per unit of time. A high value points to a high capacity for elimination. The term inhibition denotes the percentage by which the read-out fell short of the control. Read a high inhibition as a strong effect. Broadly, the Tmax is the time from dosing to the highest level. By AUC(0-t) is commonly meant exposure summed from dosing to a finite time, without extrapolation to infinity. The Cmax is the highest concentration seen after dosing. What is called half-life is how long it takes for the measured level to halve. What is called MRT is the average time that molecules of a dose stay in the body. In general, T/C refers to the result in the treated group divided by that in the control group, in per cent. As a reminder, the AUC is concentration integrated over time.

Chain of Cytochrome P450 3A4 (P08684 whole entry): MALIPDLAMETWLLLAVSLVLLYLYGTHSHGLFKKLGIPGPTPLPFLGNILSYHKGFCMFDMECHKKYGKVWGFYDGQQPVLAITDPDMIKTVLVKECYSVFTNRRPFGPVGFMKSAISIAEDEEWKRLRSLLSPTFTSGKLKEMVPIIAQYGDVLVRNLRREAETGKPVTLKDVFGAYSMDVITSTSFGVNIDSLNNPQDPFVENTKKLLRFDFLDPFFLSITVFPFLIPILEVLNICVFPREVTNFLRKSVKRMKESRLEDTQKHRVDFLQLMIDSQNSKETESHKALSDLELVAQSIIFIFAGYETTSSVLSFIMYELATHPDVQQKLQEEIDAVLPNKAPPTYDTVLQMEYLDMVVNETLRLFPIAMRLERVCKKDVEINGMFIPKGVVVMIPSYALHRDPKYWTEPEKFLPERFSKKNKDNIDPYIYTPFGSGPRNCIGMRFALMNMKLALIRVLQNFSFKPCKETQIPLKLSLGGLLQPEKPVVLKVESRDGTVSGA
Chain of hERG (KCNH2) (Q12809 whole entry): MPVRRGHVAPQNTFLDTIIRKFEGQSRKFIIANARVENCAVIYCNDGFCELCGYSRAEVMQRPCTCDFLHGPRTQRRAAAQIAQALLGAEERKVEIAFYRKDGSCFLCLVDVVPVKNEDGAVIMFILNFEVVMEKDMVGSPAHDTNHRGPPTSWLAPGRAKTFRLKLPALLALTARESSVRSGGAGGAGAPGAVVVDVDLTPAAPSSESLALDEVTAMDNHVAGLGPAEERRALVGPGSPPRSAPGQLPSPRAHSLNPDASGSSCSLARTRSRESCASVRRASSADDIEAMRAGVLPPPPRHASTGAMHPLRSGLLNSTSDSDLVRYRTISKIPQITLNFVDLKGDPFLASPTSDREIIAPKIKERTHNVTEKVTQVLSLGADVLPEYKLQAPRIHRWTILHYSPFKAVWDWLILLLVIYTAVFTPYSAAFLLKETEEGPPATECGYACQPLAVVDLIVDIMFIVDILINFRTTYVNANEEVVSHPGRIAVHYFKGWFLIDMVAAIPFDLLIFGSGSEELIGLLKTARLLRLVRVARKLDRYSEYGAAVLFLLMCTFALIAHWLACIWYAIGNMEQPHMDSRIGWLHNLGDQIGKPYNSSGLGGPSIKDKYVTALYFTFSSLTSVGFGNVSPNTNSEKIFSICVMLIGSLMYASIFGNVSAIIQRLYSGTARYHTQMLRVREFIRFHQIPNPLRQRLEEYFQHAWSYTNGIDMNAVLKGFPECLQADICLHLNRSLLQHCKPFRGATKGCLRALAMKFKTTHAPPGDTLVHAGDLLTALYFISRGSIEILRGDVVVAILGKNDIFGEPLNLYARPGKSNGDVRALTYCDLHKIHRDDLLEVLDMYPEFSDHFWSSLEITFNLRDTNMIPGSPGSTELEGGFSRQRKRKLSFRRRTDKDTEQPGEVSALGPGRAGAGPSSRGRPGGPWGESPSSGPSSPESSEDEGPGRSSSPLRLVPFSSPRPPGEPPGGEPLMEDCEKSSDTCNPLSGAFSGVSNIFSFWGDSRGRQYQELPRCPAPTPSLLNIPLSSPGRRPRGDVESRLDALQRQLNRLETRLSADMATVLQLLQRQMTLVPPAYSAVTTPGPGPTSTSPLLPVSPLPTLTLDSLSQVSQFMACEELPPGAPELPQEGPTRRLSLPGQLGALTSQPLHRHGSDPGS

Compound `CC[C@@H]1c2c(C(N)=O)ncn2-c2cnc(Nc3ccc(C(=O)NC4CCN(C)CC4)cc3OC)nc2N1C1CCCC1` came in with an EC50 with HT-29 [1] of 20 nM.
Take `CC[C@@H]1c2c(C#N)ncn2-c2cnc(Nc3cc(F)c(C(=O)NC4CCN(C)CC4)cc3OC)nc2N1C1CCCC1`: the bioavailability in data set [2] amounted to 49%. In the data set with HT-29 [1], this compound registered an EC50 of 1 nM. Moreover, the IC50 on Cytochrome P450 2C8 and against Cytochrome P450 3A4 was less than 10 µM each time. Besides, the clearance in data set [3] was found to be 28 mL/min/kg.
In the case of `CC[C@@H]1c2c(C#N)ncn2-c2cnc(Nc3cc(F)c(C(=O)NC4CCN(CC)CC4)cc3OC)nc2N1C(C)C`, the EC50 in the data set on HT-29 [1] came to 3 nM. The compound also displayed an inhibition at 10 µM at hERG (KCNH2) of 37%. Moreover, the “inhibition (INH)” value in data set [4] is given as “Not Active”.
The compound `CCOC(=O)c1ncn2c1[C@@H](CC)N(C1CCCC1)c1nc(Nc3ccc(C(=O)NC4CCN(C)CC4)cc3OC)ncc1-2` showed an EC50 in the data set with HT-29 [1] of 9 nM.
Consider `CC[C@@H]1c2c(C#N)ncn2-c2cnc(Nc3ccc(C(=O)NC4CCN(C)CC4)cc3OC)nc2N1C1CCCC1`, for which the bioavailability in data set [2] was found to be 0%. Also, the EC50 with HT-29 [1] is 2.7 to 3 nM. In addition, the clearance in [3] was determined as 76 mL/min/kg. This compound had an IC50 on Cytochrome P450 3A4 of less than 10 µM.
`CC[C@@H]1c2c(C#N)ncn2-c2cnc(Nc3cc(F)c(C(=O)NC4CCN(C)CC4)cc3OC)nc2N1C1CCCCC1` displayed an EC50 in the data set on HT-29 [1] of 2 nM. Further, the IC50 at Cytochrome P450 2C8 and on Cytochrome P450 3A4 was less than 10 µM each time.
Turning to `CCNC(=O)c1ncn2c1[C@@H](CC)N(C1CCCC1)c1nc(Nc3ccc(C(=O)NC4CCN(C)CC4)cc3OC)ncc1-2`, a half-maximal response in the data set on HT-29 [1] (EC50) required 100 nM.
As to `CC[C@@H]1c2c(C#N)ncn2-c2cnc(Nc3ccc(C(=O)NC4CCN(C)CC4)cc3OC)nc2N1C(C)C`, in data set [2], the bioavailability is 0.5%. Further, it took 6 nM to reach a half-maximal effect with HT-29 [1] (EC50). Also, the “inhibition (INH)” value in data set [4] is “Not Active”.
On to `CC[C@@H]1c2c(C#N)ncn2-c2cnc(Nc3cc(F)c(C(=O)NC4CN(C)C4)cc3OC)nc2N1C(C)C`, for which the EC50 in the data set with HT-29 [1] turned out to be 3 nM. In addition, in [4], the “inhibition (INH)” value was “Not Active”.
`CC[C@@H]1c2c(C(=O)N(C)O)ncn2-c2cnc(Nc3ccc(C(=O)NC4CCN(C)CC4)cc3OC)nc2N1C1CCCC1` displayed an EC50 in the data set on HT-29 [1] of 60 nM.
Same read-out and setting: the same measure for `CC[C@@H]1c2c(C(=O)O)ncn2-c2cnc(Nc3ccc(C(=O)NC4CCN(C)CC4)cc3OC)nc2N1C1CCCC1`: 400 nM.
In data set [5], `CC[C@@H]1c2c(C#N)ncn2-c2cnc(Nc3cc(F)c(C(=O)N[C@H]4CC[C@H](N5CCN(CC6CC6)CC5)CC4)cc3OC)nc2N1C(C)C` yielded a clearance of 22.7 mL/min/kg. Besides, the bioavailability in data set [6] was determined as 101%; in [2] it was 100%. For the same compound, in [7], the Tmax was determined as 4 h. In the data set on HT-29 [1], the concentration for a half-maximal effect (EC50) amounted to 22 nM. Further, the AUC(0-t) was found to be 713 ng·h/mL in [8] and 3900 ng·h/mL in data set [21]. In addition, the Cmax was determined as 354 ng/mL in data set [9] and 258 ng/mL in data set [12]. Also, the F with Mus musculus [10] was 100%. Further, the half-life was 282 min in data set [11] and 510 min in data set [13]. The MRT in [14] stood at 6.5 h; in data set [18], 13 h. Moreover, the T/C in the data set with HT-29 [15] was 54.6%. The figures for the AUC in data set [16] and in data set [19] were 1010 ng·h/mL and 4590 ng·h/mL, respectively. The Activity in the data set on Mus musculus [17] is listed as 5.5%. Also, the Vd in [20] came out at 8.9 L/kg. Moreover, in data set [4], the “inhibition (INH)” value is “Not Active”.
On to `CC[C@@H]1c2c(CO)ncn2-c2cnc(Nc3ccc(C(=O)NC4CCN(C)CC4)cc3OC)nc2N1C1CCCC1`, for which a half-maximal response in the data set with HT-29 [1] (EC50) required 30 nM.
For `CC[C@@H]1c2c(C#N)ncn2-c2cnc(Nc3cc(F)c(C(=O)NC4CCN(C)CC4)cc3OC)nc2N1C(C)C`, the bioavailability in [2] amounted to 47%. The compound further registered an EC50 with HT-29 [1] of 4 nM. For the same compound, the “inhibition (INH)” value in [4] was “Not Active”.

Source of the values: ChEMBL document CHEMBL3994646, “Structure-based design and SAR development of 5,6-dihydroimidazolo[1,5-f]pteridine derivatives as novel Polo-like kinase-1 inhibitors” (Bioorg Med Chem Lett, 2017).
